From PubChem BioAssay
Compounds with a hit are over-represented: about 1.4% of the library has one in this group of screens.
CAL PDZ FP-1: inhibitors of human CAL PDZ peptide binding; Q9HD26; purified CAL PDZ, TMR-peptide fluorescence polarization, 1 h; inhibition, % at 24.9 µM; actives 0.92% (n = 300,000);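 active = mean inhibition of at least 30% with at least half of replicates also reaching 30%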
CAL PDZ FP-2: blocks peptide binding to human CAL PDZ domain | actives 0.02% (n = 330,000) | AID 504414 | purified CAL PDZ, TMR-peptide fluorescence polarization, 1 h | inhibition, % at 20 µM | Q9HD26;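 active = highest replicate inhibition of at least 40%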
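Test system: tagged CAL PDZ domain / Buffer or medium: sodium phosphate/NaCl buffer pH 7.4 with TCEP, IgG, Thesit / Reagent: TMR-labelled reporter peptide T*-PRC34 bound in PDZ groove / Compound dosing: single point, 20 µM / Schedule: 1 h incubation at room temperature before polarization reading / Technique: fluorescence polarization (mP) / Benchmarks: unlabelled peptide, DMSO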
DYRK1A inh: Dyrk1A (rat) kinase inhibition | ADP-Glo luminescence, NFATc1 peptide | inhibition, % at 12.5 µM | actives 0.43% (n = 310,000) | AID 504441; in the data active = inhibition above about 50%
ARNT-TACC3 inh: disrupts binding between human ARNT and TACC3; Q9Y6A5; AlphaScreen His-ARNT PAS-B/GST-TACC3 binding, luminescence; TACC3 fragment carries E629A point mutation; inhibition, % at 9.99 µM; actives 0.66% (n = 390,000); AID 623870;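 active = mean inhibition of replicates at least 50% and at least half of replicates each reaching 50%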
A number is an active result; i = inactive; nt = not tested or not shown; + = active, no number; ! = not confirmed by another sample.

SMILES | CAL PDZ FP-1 | CAL PDZ FP-2 | DYRK1A inh | ARNT-TACC3 inh
CCNc1nc(NCC)nc(OCCOC(C)=O)n1 | i | i | i | i
O=C(C[C@H]1CC[C@@H]2[C@H](COC[C@H](O)CN2C(=O)C2CC2)O1)NCc1ccncc1 | nt | nt | nt | i
CCCc1nnc(NS(=O)(=O)c2ccccc2)s1 | i | i | i | i
Oc1[nH]c2ccccc2c1N=Nc1nncc2ccccc12 | 51.8 | i | i | i
CCN(CC)C(=O)Cn1cc(C(=O)C(=O)N2CCc3ccccc32)c2ccccc21 | 46.1 | i | nt | i
CC1(C)CC(=O)C(CC(=O)NC2CCCc3ccccc32)C(=O)C1 (configuration not stated) | 106.3 | i | i | i
Cn1c(SCC(=O)c2ccc(F)cc2)nnc1-c1ccccc1N | i | i | i | i
C(=N\Nc1nncn1/N=C/c1ccco1)/c1ccco1 | nt | i | i | 64
O=S(=O)(N[C@@H]1CC[C@@H](CCn2cc(C3(O)CCCC3)nn2)O[C@H]1CO)c1ccc(Cl)cc1 | nt | nt | nt | i
O=C1CCCc2c1[nH]c1ccccc21 | i | nt | i | i
COc1ccccc1-c1ccc2n(c1=O)C[C@H]1[C@H](CO)[C@@H](C(=O)N(C)C)N(C(=O)c3cccnc3)[C@@H]21 | nt | nt | nt | i
COCC#Cc1cnc2c(c1)C(=O)N([C@@H](C)CO)C[C@H](C)[C@@H](CN(C)C(=O)C1CC1)O2 | nt | nt | nt | i
CC(Nc1ccc2ccccc2c1)C(=O)N/N=C/c1ccncc1 (configuration not stated) | i | i | i | +
Cc1noc(C)c1NC(=O)N(C)C[C@@H]1Oc2ccc(NC(=O)NC3CCCCC3)cc2CC(=O)N([C@H](C)CO)C[C@@H]1C | nt | nt | nt | i
COC(=O)c1ccc2nc(Nc3nc4ccc(F)cc4s3)sc2c1 | i | i | i | i
COc1cccc(-c2nnc(NC(=O)c3cccc(F)c3)o2)c1 | nt | i | i | i
Cc1nnsc1C(=O)N1CCN(c2ccc(F)cc2)CC1 | 36.8 | i | nt | i
CCC(=O)N(C)C[C@H]1Oc2ncc(C#CCc3ccccc3)cc2C(=O)N([C@@H](C)CO)C[C@@H]1C | nt | nt | nt | i
COc1cc(OC)cc(C(=O)Nn2cc(C(=O)Nc3ccccc3F)c3ccccc3c2=O)c1 | i | i | i | nt
O=C(O)c1cccc(Cn2c(Cl)c(/C=N/NC(=O)c3cc4ccccc4cc3O)sc2=O)c1 | 46.7 | nt | i | i
Cc1[nH]n(-c2ccccc2)c(=O)c1/C=N/NC(=O)c1cccc([N+](=O)[O-])c1 | i | i | i | 30.7
COC(=O)c1c(NC(=O)CN(C)CC(=O)Nc2ccc(C)cc2)sc2c1CCC(C)C2 (configuration not stated) | 69 | i | nt | i
CCCC(C)NC(=O)CSc1nnc(-c2c[nH]c3ccccc23)o1 (configuration not stated) | 46.4 | i | nt | i
COCC(=O)N(Cc1cc2ccccc2[nH]c1=O)c1ccc(OC)cc1 | 62 | i | i | i
Cc1ccc(S(=O)(=O)N(C)C[C@@H]2OCCCC[C@H](C)Oc3ccc(NC(=O)NC(C)C)cc3C(=O)N([C@@H](C)CO)C[C@@H]2C)cc1 | nt | nt | nt | i
SMILES | CAL PDZ FP-1 | CAL PDZ FP-2 | DYRK1A inh | ARNT-TACC3 inh
COc1cc(/C=N/NC(=O)CC#N)cc(Br)c1O | i | i | i | 58
C=CCn1c(SCC(=O)/C(C#N)=C(\C)N)nc2sc(CC)cc2c1=O | 40! | i | i | i
COc1ccc(O)c(C2=Nc3ccccc3N=C(c3ccco3)C2)c1 | i | i | i | 53
CCOC(=O)C1=C(C)N=c2s/c(=C/c3cccc([N+](=O)[O-])c3O)c(=O)n2C1c1cc(OC)c(OC)c(OC)c1 (configuration not stated) | i | nt | i | 74
CC1(C)C(=O)Nc2ccccc2N1C(=O)COC(=O)C12CC3CC(CC(O)(C3)C1)C2 | i | i | i | i
CN1C(=S)SC(/[N+]([O-])=C/c2cccnc2)C1(C)C (configuration not stated) | 31.3 | nt | i | i
Clc1ccccc1/C=N/Nc1cc(N2CCOCC2)ncn1 | i | i | i | i
Cc1ccc(C(=O)NN2C(=O)CSC2=S)cc1 | i | i | i | i
COC(=O)C1=CN(Cc2ccc(OC)c(OC)c2)C=C(C(=O)OC)C1c1cccc(F)c1 | 57.9 | i | i | i
CCNC(=S)NNC(=O)c1ccccn1 | i | i | i | 67.5
O=C(C[n+]1ccc(Cc2ccccc2)cc1)Nc1ccc([N+](=O)[O-])cc1Cl | i | i | i | i
COC(=O)c1cn(NC(=O)c2cnccn2)c(=O)c2ccccc12 | i | i | i | 63.0
O=C(N[C@H]1CC[C@@H](CCn2cc(-c3ccccc3)nn2)O[C@H]1CO)c1ccccc1F | nt | nt | nt | i
Cc1[nH]n(-c2ccccc2)c(=O)c1/C=N\NC(=O)C1COc2ccccc2O1 (configuration not stated) | i | i | i | 61.2
CCC(=O)N(C)C[C@@H]1Oc2cc(-c3ccccc3F)ccc2S(=O)(=O)N([C@@H](C)CO)C[C@H]1C | nt | nt | nt | i
Cc1cc2oc(=O)cc(CN3CCOCC3)c2cc1C(C)C | 62.3 | i | i | nt
CCOC(=O)C(Cc1ccccc1)c1ccnc2ncnn12 (configuration not stated) | 34.0 | i | i | i
Cc1cccc(N2CCN(CC3CCCCC3)CC2)c1C | 47.2 | i | i | i
COc1ccccc1OCC(=O)NCc1cccs1 | i | i | i | 45
C[C@@H]1CN([C@H](C)CO)C(=O)c2cc(-c3cccc(C(=O)N(C)C)c3)cnc2O[C@H]1CN(C)S(=O)(=O)c1ccccc1 | nt | nt | nt | i
CC(=O)OCCNc1cc(N2CCN(C)CC2)c2noc3c2c1C(=O)c1ccccc1-3 | nt | i | i | 48.7
O=C(Nc1ccc(Br)cc1)c1cccc(-n2cnnn2)c1 | i | i | i | i
COC(=O)c1cn(NC(=O)c2ccc(OC)c(OC)c2)c(=O)c2ccccc12 | i | i | i | i
COc1ccc(OC(=O)c2cc(S(=O)(=O)N3CCCC3)ccc2Cl)cc1 | i | i | i | i
C[C@@H]1CN([C@@H](C)CO)C(=O)c2cc(NC(=O)CCN3CCOCC3)ccc2O[C@H]1CN(C)Cc1ccc(Oc2ccccc2)cc1 | nt | nt | nt | i
O=C(NCC[C@H]1CC[C@@H](NC(=O)c2cccnc2)[C@H](CO)O1)Nc1ccc(C(F)(F)F)cc1 | nt | nt | nt | i
COc1cccc(S(=O)(=O)Nc2ccc3c(c2)C(=O)N(C)[C@@H]2CC[C@@H](CC(=O)O)O[C@H]2CO3)c1 | nt | nt | nt | i
C[C@H]1CN([C@@H](C)CO)C(=O)Cc2cc(NC(=O)C3CC3)ccc2O[C@@H]1CN(C)Cc1ccncc1 | nt | nt | nt | i
CCCN1[C@@H]2Cn3c(ccc(-c4ccccc4)c3=O)[C@H]1[C@@H](C(=O)NCCCN1CCOCC1)[C@@H]2CO | nt | nt | nt | i
